Measurements from ChEMBL document CHEMBL4480426, “Novel multi-target directed ligands based on annelated xanthine scaffold with aromatic substituents acting on adenosine receptor and monoamine oxidase B. Synthesis, in vitro and in silico studies” (Bioorg Med Chem, 2019).

Legend:
[1] = molecular target: T1, Adenosine receptor A1 (Homo sapiens) (UniProt P30542); test: Displacement of [3H]CCPA from recombinant human adenosine A1 receptor expressed in CHO cells at 1 uM relative to control; format: cell-based
T1 sequence (whole entry): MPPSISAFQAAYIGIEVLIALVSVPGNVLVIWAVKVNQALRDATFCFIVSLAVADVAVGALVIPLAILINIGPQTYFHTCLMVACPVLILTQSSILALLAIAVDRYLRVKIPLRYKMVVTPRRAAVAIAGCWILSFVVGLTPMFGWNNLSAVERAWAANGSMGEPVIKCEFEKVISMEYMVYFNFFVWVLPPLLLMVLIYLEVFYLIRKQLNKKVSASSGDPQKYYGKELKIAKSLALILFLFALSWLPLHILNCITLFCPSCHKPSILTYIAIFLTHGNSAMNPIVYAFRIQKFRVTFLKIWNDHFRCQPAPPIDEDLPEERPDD
Outline: (§1)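 Purchased membranes of CHO cells expressing human A1 ([3H]CCPA) or human A3 ([3H]PSB-11). A single high compound concentration is screened first; for potent compounds, full inhibition curves spanning 3 orders of magnitude. At least three independent experiments.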

Adenosine receptor A2a = Adenosine receptor A2a (Homo sapiens, UniProt P29274); test: Displacement of [3H]MSX2 from recombinant human adenosine A2a receptor expressed in HEK293 cells; format: cell-based
Adenosine receptor A2a, sequence (P29274 whole entry): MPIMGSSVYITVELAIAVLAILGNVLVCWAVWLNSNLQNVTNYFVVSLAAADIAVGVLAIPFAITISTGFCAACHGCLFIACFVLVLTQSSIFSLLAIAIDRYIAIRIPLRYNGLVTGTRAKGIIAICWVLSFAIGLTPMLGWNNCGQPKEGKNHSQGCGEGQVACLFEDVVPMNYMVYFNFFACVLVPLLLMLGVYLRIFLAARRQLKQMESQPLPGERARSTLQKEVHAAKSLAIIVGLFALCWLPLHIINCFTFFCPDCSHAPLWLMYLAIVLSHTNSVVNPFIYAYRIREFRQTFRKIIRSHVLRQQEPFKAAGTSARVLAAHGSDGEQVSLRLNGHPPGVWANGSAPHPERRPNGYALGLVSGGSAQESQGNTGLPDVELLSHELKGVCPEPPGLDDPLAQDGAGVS

Adenosine receptor A2b = molecular target: T2, Adenosine receptor A2b (Homo sapiens, UniProt P29275); test: Displacement of [3H]PSB603 from recombinant human adenosine A2b receptor expressed in HEK293 cells; format: cell-based
T2 sequence (P29275 whole entry): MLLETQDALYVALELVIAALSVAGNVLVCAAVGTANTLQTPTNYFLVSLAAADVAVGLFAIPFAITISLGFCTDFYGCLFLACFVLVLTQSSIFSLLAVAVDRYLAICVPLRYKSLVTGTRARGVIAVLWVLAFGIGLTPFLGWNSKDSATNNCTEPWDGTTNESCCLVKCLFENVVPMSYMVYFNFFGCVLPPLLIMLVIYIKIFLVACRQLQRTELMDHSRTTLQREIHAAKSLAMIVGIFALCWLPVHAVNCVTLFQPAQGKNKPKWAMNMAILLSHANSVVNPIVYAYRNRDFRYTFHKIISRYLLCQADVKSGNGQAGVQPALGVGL

Adenosine receptor A3 = molecular target: T3, Adenosine receptor A3 (Homo sapiens, UniProt P0DMS8); test: Displacement of [3H]PSB11 from recombinant human adenosine A3 receptor expressed in CHO cells; format: cell-based
T3 sequence (P0DMS8 whole entry): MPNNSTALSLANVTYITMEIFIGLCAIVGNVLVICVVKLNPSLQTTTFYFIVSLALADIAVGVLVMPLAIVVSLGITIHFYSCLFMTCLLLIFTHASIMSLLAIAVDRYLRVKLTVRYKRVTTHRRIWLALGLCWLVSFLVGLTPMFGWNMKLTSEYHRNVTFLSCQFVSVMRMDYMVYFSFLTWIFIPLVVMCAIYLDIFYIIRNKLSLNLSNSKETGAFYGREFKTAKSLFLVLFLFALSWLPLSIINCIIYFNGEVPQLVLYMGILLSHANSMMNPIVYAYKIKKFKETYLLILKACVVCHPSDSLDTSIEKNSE

[2] = molecular target: T4, Adenosine receptor A3 (Homo sapiens) (UniProt P0DMS8); test: Displacement of [3H]PSB11 from recombinant human adenosine A3 receptor expressed in CHO cells at 1 uM relative to control; format: cell-based; outline: as §1
T4 sequence (whole entry): T3 sequence (P0DMS8 whole entry)

[3] = molecular target: T5, Amine oxidase [flavin-containing] A (Homo sapiens, UniProt P21397); test: Inhibition of recombinant human MAOA expressed in baculovirus infected BTI insect cells using p-tyramine as substrate preincubated for 30 mins followed by substrate addition and measured over 45 mins by horseradish peroxidase-Amplex Red-coupled fluorometric assay
T5 sequence (P21397 whole entry): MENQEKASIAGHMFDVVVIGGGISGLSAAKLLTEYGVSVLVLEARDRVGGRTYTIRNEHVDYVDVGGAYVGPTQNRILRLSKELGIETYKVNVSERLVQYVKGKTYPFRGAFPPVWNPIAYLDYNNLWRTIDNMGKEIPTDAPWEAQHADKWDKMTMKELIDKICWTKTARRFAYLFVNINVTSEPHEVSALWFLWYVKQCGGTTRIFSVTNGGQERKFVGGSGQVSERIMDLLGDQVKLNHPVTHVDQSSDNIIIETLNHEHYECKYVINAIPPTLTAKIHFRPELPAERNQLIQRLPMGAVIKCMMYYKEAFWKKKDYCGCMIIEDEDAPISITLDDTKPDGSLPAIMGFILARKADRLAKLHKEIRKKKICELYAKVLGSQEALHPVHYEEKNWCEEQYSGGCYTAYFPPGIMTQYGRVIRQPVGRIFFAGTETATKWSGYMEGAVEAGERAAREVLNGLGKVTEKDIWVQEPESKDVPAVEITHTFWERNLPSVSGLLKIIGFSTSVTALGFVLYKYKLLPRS
Outline: (§2)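 Human recombinant MAO-A or MAO-B enzyme. Activity detected fluorometrically with the Amplex Red monoamine oxidase assay.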

[4] = molecular target: T6, Amine oxidase [flavin-containing] B (Homo sapiens, UniProt P27338); test: Inhibition of recombinant human MAOB expressed in baculovirus infected BTI insect cells using p-tyramine as substrate preincubated for 30 mins followed by substrate addition and measured over 45 mins by horseradish peroxidase-Amplex Red-coupled fluorometric assay; outline: as §2
T6 sequence (P27338 whole entry): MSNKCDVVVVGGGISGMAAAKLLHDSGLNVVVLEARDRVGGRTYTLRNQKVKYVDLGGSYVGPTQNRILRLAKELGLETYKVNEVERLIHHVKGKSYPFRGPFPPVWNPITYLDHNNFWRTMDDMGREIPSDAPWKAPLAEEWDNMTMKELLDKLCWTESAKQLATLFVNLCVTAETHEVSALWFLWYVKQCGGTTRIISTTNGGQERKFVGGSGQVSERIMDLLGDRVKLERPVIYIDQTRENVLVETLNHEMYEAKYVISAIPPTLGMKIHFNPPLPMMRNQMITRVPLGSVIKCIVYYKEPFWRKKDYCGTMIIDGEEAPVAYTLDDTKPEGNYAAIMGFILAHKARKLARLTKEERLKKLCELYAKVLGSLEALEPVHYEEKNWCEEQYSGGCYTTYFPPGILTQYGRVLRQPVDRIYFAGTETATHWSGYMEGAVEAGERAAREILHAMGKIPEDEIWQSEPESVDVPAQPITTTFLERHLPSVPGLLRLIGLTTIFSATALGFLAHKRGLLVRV

[5] = Solubility of the compound in MEM media at 10 to 100 uM; format: physicochemical
[6] = Antioxidant activity assessed as increase in total ferric ion reducing activity at 1000 uM using FeCl3.6H2O and TPTZ incubated for 10 mins under dark condition by FRAP assay relative to control; format: functional; design: scale not given: the % may be the effect or the level left
Outline: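 FRAP reagent made by mixing 10 parts 300 mM acetate buffer pH 3.6, 1 part 10 mM TPTZ in 40 mM HCl and 1 part 20 mM FeCl3·6H2O. Reagent mixed with compound solution, 10 min at room temperature in the dark. Ferrous-TPTZ complex read at 593 nm. Result is absorbance increase versus solvent sample. FeSO4·7H2O standard curve, 37.5–1200 μM.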

inhibition [1]: 21%
Ki (Adenosine receptor A2a): > 1 µM
Ki (Adenosine receptor A2b): > 1 µM
Ki (Adenosine receptor A3): > 1 µM
inhibition [2]: 26%
IC50 [3]: > 1 µM
IC50 [4]: 0.083 µM
solubility [5]: Insoluble
Structure (SMILES): Cn1c(=O)c2c(nc3n2CCCCN3Cc2ccc(Cl)c(Cl)c2)n(C)c1=O
Activity [6]: 0.59%
